This is an account of results in ChEMBL document CHEMBL5500387, “Design, synthesis of combretastatin A-4 piperazine derivatives as potential antitumor agents by inhibiting tubulin polymerization and inducing autophagy in HCT116 cells” (Eur J Med Chem, 2024).

One data set relates to HCT-116. The data set can be described thus: Cytotoxicity against human HCT-116 cells assessed as inhibition of cell proliferation measured after 72 hrs by CCK-8 assay. The note with it: HCT-116, 72 h. The format is functional, cell-based. Put shortly:
(§1)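 Cells seeded at 2×10^3 per well and grown overnight in 10% FBS medium: HCT116 in McCoy's 5A, A549 and AGS in F-12K, SK-MES-1 in DMEM. Compounds added at varied concentrations with 0.1% DMSO control, 72 h at 37 °C. 10% CCK-8 for 2 h, then A450 read. Survival = (As−Ab)/(Ac−Ab)×100%. IC50 from curve fitting.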
In general terms: Tetrazolium dyes change colour on reduction, which living cells bring about.

The nature of data set [1]: Octanol-water partition coefficient, log P of the compound at pH 7.4 at 4 mg measured after 24 hrs by liquid chromatography. The format is physicochemical. The method, boiled down: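 4 mg of compound was dissolved in 1 mL water-saturated n-octanol and held 24 h at room temperature, then centrifuged. The supernatant was mixed with an equal volume of octanol-saturated water, stood 24 h, centrifuged and the phases separated. Phase concentrations were measured by LC standard curves. log P = log(C_octanol/C_water). At least three independent runs.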

For a further data set, the system named is A549. The data set can be described thus: Cytotoxicity against human A549 cells assessed as inhibition of cell proliferation measured after 72 hrs by CCK-8 assay. The format is functional, cell-based. The note with it: A549, 72 h. Put shortly:
as §1

A further data set relates to AGS. The data set can be described thus: Cytotoxicity against human AGS cells assessed as inhibition of cell proliferation measured after 72 hrs by CCK-8 assay. Type of data set: functional, cell-based. Put shortly:
as §1

Another data set relates to SK-MES-1. The data set can be described thus: Cytotoxicity against human SK-MES-1 cells assessed as inhibition of cell proliferation measured after 72 hrs by CCK-8 assay. The format is functional, cell-based. The settings on record: SK-MES-1, 72 h. The method, boiled down:
as §1

Data set [2] in a line: Cytotoxicity against human NCM460 cells assessed as inhibition of cell proliferation measured after 72 hrs by CCK-8 assay. The format is toxicity, cell-based. Put shortly:
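NCM460 normal colonic epithelial cells seeded at 2×10^3 cells/well and grown overnight in RPMI-1640 with 10% FBS. Compounds added at a range of concentrations, 0.1% DMSO as negative control, 72 h at 37 °C. Read-out by CCK-8 (10%, 2 h) at 450 nm. Survival = (As−Ab)/(Ac−Ab)×100%; IC50 taken as concentration giving 50% inhibition of proliferation.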

On to `COc1ccc(/C=C(/C(=O)N2CCN(c3ccc([N+](=O)[O-])cc3)CC2)c2cc(OC)c(OC)c(OC)c2)cc1O`, for which the half-maximal inhibitory concentration (IC50) (as a rule, the point on the concentration scale where inhibition reaches its midpoint) with HCT-116 amounted to 2.77 µM.

As for `COc1ccc(/C=C(/C(=O)N2CCN(c3ccc(C)cc3)CC2)c2cc(OC)c(OC)c(OC)c2)cc1O[C@H]1O[C@@H](CO)[C@@H](O)[C@@H](O)[C@@H]1O`, the logD (in general, the decadic logarithm of the distribution of all forms, ionised or not, between an organic phase and buffer at a given pH) at 24 h in data set [1] is -0.432.

With `COc1ccc(/C=C(/C(=O)N2CCSCC2)c2cc(OC)c(OC)c(OC)c2)cc1O`, in the data set with HCT-116, the IC50 is 1.15 µM.

`COc1ccc(/C=C(/C(=O)N2CCCC2)c2cc(OC)c(OC)c(OC)c2)cc1O`: in the data set on HCT-116, the IC50 was found to be 2.48 µM.

Consider `COc1ccc(/C=C(/C(=O)N2CCN(c3ccc(C)cc3)CC2)c2cc(OC)c(OC)c(OC)c2)cc1O[C@H]1O[C@@H](CO)[C@H](O[C@@H]2O[C@H](CO)[C@H](O)[C@H](O)[C@H]2O)[C@@H](O)[C@@H]1O`, for which the logD at 24 h in data set [1] was -0.824.

`COc1ccc(/C=C(/C(=O)N2CCN(Cc3ccc(Cl)cc3)CC2)c2cc(OC)c(OC)c(OC)c2)cc1O`: the IC50 in the data set on HCT-116 was determined as 2.69 µM.

Turning to `COc1ccc(/C=C(/C(=O)N2CCS(=O)(=O)CC2)c2cc(OC)c(OC)c(OC)c2)cc1O`, in the data set on HCT-116, the IC50 was found to be 1.99 µM.

In data set [1], `COc1ccc(/C=C(/C(=O)N2CCN(c3ccc(C)cc3)CC2)c2cc(OC)c(OC)c(OC)c2)cc1O[C@H]1O[C@@H](CO)[C@H](O)[C@@H](O)[C@@H]1O` had a logD at 24 h of -0.538.

Consider `COc1ccc(/C=C(/C(=O)N2CCOCC2)c2cc(OC)c(OC)c(OC)c2)cc1O`, for which, in the data set on HCT-116, the IC50 stood at 0.926 µM.

As for `COc1ccc(/C=C(/C(=O)N2CCN(Cc3cccc(C)c3)CC2)c2cc(OC)c(OC)c(OC)c2)cc1O`, the IC50 in the data set on HCT-116 is 3.64 µM.

Take `COc1ccc(/C=C(/C(=O)N2CCN(c3ccccc3Cl)CC2)c2cc(OC)c(OC)c(OC)c2)cc1O`: the IC50 with HCT-116 came out at 1.83 µM.

As for `COc1ccc(/C=C(/C(=O)N2CCN(c3ccc(Cl)cc3)CC2)c2cc(OC)c(OC)c(OC)c2)cc1O`, the IC50 amounted to 0.366 µM in the data set on A549, 0.593 µM in the data set with HCT-116, 1.11 µM in the data set on AGS and 0.753 µM with SK-MES-1.

As to `COc1cccc(N2CCN(C(=O)/C(=C/c3ccc(OC)c(O)c3)c3cc(OC)c(OC)c(OC)c3)CC2)c1`, the IC50 with HCT-116 amounted to 1.86 µM.

Take `COc1ccc(/C=C(/C(=O)N2CCN(Cc3ccccc3C)CC2)c2cc(OC)c(OC)c(OC)c2)cc1O`: the IC50 in the data set with HCT-116 was 2.85 µM.

In the case of `COc1ccc(/C=C(/C(=O)N2CCN(c3ccc(Br)cc3)CC2)c2cc(OC)c(OC)c(OC)c2)cc1O`, the IC50 with A549 turned out to be 0.547 µM; in the data set on HCT-116, 0.716 µM; in the data set on AGS, 1.35 µM; with SK-MES-1, 0.803 µM.

In the case of `COc1ccc(/C=C(/C(=O)N2CCN(Cc3ccc(C)cc3)CC2)c2cc(OC)c(OC)c(OC)c2)cc1O`, the IC50 in the data set on HCT-116 worked out at 1.98 µM.

In the case of `COc1ccc(/C=C\c2cc(OC)c(OC)c(OC)c2)cc1O` [COMBRETASTATIN A4], the IC50 at 72 h in data set [2] is 0.011 µM. Also, the logD at 24 h in data set [1] was found to be 2.14. For the same molecule, the IC50 in the data set with AGS was determined as 0.074 µM; with SK-MES-1 it was 0.007 µM.

Consider `COc1ccc(N2CCN(C(=O)/C(=C/c3ccc(OC)c(O)c3)c3cc(OC)c(OC)c(OC)c3)CC2)cc1`, for which the IC50 in the data set on A549 came out at 0.657 µM; with HCT-116, 0.941 µM; in the data set with AGS, 0.882 µM; with SK-MES-1, 0.605 µM.

`COc1ccc(/C=C(/C(=O)N2CCN(c3ccc(F)cc3)CC2)c2cc(OC)c(OC)c(OC)c2)cc1O`: the half-maximal inhibitory concentration (IC50) in the data set on A549 stood at 0.27 µM; in the data set with HCT-116 it was 0.253 µM; in the data set on AGS, 0.531 µM; in the data set with SK-MES-1, 0.385 µM.

As for `COc1ccc(/C=C(/C(=O)N2CCN(c3ccccc3F)CC2)c2cc(OC)c(OC)c(OC)c2)cc1O`, the IC50 with HCT-116 was 1.38 µM.

In turn, `COc1ccc(/C=C(/C(=O)N2CCN(c3ccc(C)cc3)CC2)c2cc(OC)c(OC)c(OC)c2)cc1O[C@H]1O[C@H](CO)[C@@H](O)[C@H](O)[C@@H]1O` registered a logD at 24 h in data set [1] of -0.638.

`COc1ccc(/C=C(/C(=O)N2CCN(c3cccc(C)c3)CC2)c2cc(OC)c(OC)c(OC)c2)cc1O`: the IC50 with HCT-116 is 1.77 µM.

On to `COc1ccc(/C=C(/C(=O)N2CCN(c3ccc(C#N)cc3)CC2)c2cc(OC)c(OC)c(OC)c2)cc1O`, for which the IC50 with HCT-116 amounted to 3.35 µM.

For `COc1ccc(/C=C(/C(=O)N2CCN(Cc3ccc(F)cc3)CC2)c2cc(OC)c(OC)c(OC)c2)cc1O`, the IC50 in the data set with HCT-116 stood at 2.1 µM.

Regarding `COc1ccc(/C=C(/C(=O)N2CCN(c3ccccc3C)CC2)c2cc(OC)c(OC)c(OC)c2)cc1O`, in the data set with HCT-116, the IC50 came out at 1.58 µM.

With `COc1ccc(/C=C(/C(=O)N2CCNCC2)c2cc(OC)c(OC)c(OC)c2)cc1O`, in the data set with HCT-116, the IC50 worked out at 0.735 µM.
